Assay results taken from ChEMBL document CHEMBL1130090, “Antitumor agents. 174. 2',3',4',5,6,7-Substituted 2-phenyl-1,8-naphthyridin-4-ones: their synthesis, cytotoxicity, and inhibition of tubulin polymerization” (J Med Chem, 1997).

Legend:
Type in all cases: functional
HL-60 = assay: Concentration which reduced cell growth to 50 % of level against HL-60 (TB) leukemia cell line; conditions: Homo sapiens
OVCAR-3 = assay: Concentration which reduced cell growth to 50 % of level against OVCAR-3 ovarian cancer line; conditions: Homo sapiens
Tubulin beta chain = Tubulin beta chain (Bos taurus, UniProt Q6B856); assay: Inhibition of bovine tubulin polymerization
U-251 = assay: Concentration which reduced cell growth to 50 % of U251 cancer line; conditions: Homo sapiens
MDA-MB-435 = assay: Concentration which reduced cell growth to 50 % of level against MDA-MB-435 breast cancer line; conditions: Homo sapiens
786-0 = assay: Concentration which reduced cell growth to 50 % of level against 786-0 renal cancer line; conditions: Homo sapiens
SK-MEL-5 = assay: Concentration which reduced cell growth to 50 % of level against SK-MEL-5 melanoma cell line; conditions: Homo sapiens
Tumor Cell line = assay: Cytotoxic effect in human tumor cell lines, tested by the National Cancer Institute; conditions: read-out: Average LogGI50 (converted)
SF-295 = assay: Concentration which reduced cell growth to 50 % of level against SF-295 CNS cancer line; conditions: Homo sapiens
HCT-116 = assay: Concentration which reduced cell growth to 50 % of level against HCT116 colon cancer cell line; conditions: Homo sapiens
PC-3 = assay: Concentration which reduced cell growth to 50 % of level against PC-3 prostate cancer line; conditions: Homo sapiens
NCI-H460 = assay: compound was tested for concentration which reduced cell growth to 50 % of level against NCI-H460 non -small-cell lung cancer cell line; conditions: Homo sapiens
MDA-N = assay: Concentration which reduced cell growth to 50 % of level against MDA-N breast cancer line; conditions: Homo sapiens
[1] = target: Tubulin alpha chain (Sus scrofa) (UniProt P02550); assay: Inhibition of colchicine binding and evaluated only when polymerization IC50 <=1 uM
Procedure, shortened: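 Electrophoretically homogeneous bovine brain tubulin (1.0 µM) incubated 20 min at 37 °C with 5.0 µM [3H]colchicine and 5.0 µM inhibitor in 1.0 M monosodium glutamate (pH 6.6), 1 mM MgCl2, 0.1 mM GTP, 5% (v/v) DMSO. Mixtures filtered through two stacked DEAE-cellulose filters and washed with water. Bound radioactivity counted by liquid scintillation.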

Sequence of Tubulin beta chain (Q6B856 whole entry): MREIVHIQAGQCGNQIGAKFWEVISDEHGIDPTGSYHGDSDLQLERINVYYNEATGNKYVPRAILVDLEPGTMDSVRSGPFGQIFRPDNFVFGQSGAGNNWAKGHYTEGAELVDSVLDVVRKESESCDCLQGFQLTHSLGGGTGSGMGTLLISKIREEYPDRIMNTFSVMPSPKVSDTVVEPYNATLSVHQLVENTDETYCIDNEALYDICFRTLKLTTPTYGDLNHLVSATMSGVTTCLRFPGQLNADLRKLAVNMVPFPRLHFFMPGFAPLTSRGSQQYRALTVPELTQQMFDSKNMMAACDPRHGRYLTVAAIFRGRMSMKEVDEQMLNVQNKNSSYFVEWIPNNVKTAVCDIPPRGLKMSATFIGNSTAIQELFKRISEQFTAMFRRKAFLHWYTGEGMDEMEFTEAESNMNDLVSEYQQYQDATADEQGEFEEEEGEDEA
Sequence of Tubulin alpha chain (Sus scrofa) (P02550 whole entry, looked up): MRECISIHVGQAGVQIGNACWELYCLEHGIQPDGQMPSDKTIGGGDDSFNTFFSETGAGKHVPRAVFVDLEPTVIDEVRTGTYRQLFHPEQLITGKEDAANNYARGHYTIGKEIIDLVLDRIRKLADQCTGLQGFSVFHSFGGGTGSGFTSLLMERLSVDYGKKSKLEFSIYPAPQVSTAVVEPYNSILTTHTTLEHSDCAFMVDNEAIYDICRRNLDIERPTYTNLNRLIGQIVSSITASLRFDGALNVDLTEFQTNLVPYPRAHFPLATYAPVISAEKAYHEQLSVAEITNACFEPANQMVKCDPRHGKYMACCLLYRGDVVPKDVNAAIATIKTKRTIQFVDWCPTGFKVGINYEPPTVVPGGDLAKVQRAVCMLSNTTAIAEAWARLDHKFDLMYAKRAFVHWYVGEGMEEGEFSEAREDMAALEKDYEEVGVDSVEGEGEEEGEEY

Row | Compound | GI50 (HL-60) | GI50 (OVCAR-3) | IC50 (Tubulin beta chain) | GI50 (U-251) | GI50 (MDA-MB-435) | GI50 (786-0) | GI50 (SK-MEL-5) | GI50 (Tumor Cell line) | GI50 (SF-295) | GI50 (HCT-116) | GI50 (PC-3) | GI50 (NCI-H460) | GI50 (MDA-N) | inhibition [1]
1 | COc1ccc(-c2cc(O)c3cc(C)cnc3n2)cc1 | 2.29 µM | 2.95 µM | 7.7 µM | 4.17 µM | 1.82 µM | 5.13 µM | 3.72 µM | 6.17 µM | 5.25 µM | 4.17 µM | 5.37 µM | 4.07 µM | 1.7 µM | 
2 | COc1ccc(-c2cc(O)c3c(C)cc(C)nc3n2)cc1 | 15.5 µM | 32.4 µM | > 40 µM | 91.2 µM | 28.8 µM | 58.9 µM | 17.8 µM | 33.1 µM | 42.7 µM | 36.3 µM | 24 µM | 40.7 µM | 33.1 µM | 
3 | Cc1ccnc2nc(-c3ccc(F)cc3)cc(O)c12 | 4.79 µM | 56.2 µM | 18 µM | 36.3 µM | 2.88 µM | 33.9 µM | 16.2 µM | 38 µM | 79.4 µM | 16.2 µM | 51.3 µM | 32.4 µM | 3.55 µM | 
4 | COc1ccccc1-c1cc(O)c2c(C)ccnc2n1 | 20.9 µM | 12.9 µM | 20 µM | 35.5 µM | 6.46 µM | 60.3 µM | 22.4 µM | 2.82 µM | 23.4 µM | 7.59 µM | 20.9 µM | 24 µM | 8.32 µM | 
5 | Cc1cc(C)c2c(O)cc(-c3ccc(Cl)cc3)nc2n1 | 25.1 µM | 18.2 µM | 32 µM | 30.2 µM | 4.07 µM | 21.4 µM | 14.1 µM | 19.5 µM | 16.2 µM | 14.8 µM | 6.31 µM | 22.4 µM | 3.63 µM | 
6 | COc1cccc(-c2cc(O)c3c(C)cc(C)nc3n2)c1 | 0.174 µM | 0.251 µM | 0.88 µM | 0.17 µM | < 0.01 µM | 0.437 µM | 0.288 µM | 0.646 µM | 0.417 µM | 0.407 µM | 0.309 µM | 0.447 µM | < 0.01 µM | 22%
